Activity calls are given as the source filed them. The calls are words filed in the database; no cut-off is given here.
Legend:
[1] = target: T1, Cyclin-dependent kinase 2/cyclin E1 (Homo sapiens) (UniProt P24864+P24941); experiment: Inhibition of CDK2/CycE (unknown origin) using FAM labeled peptide as substrate at 10 uM by IMAP FAM FP assay; type: protein-complex assay
Method in brief: (§1)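 Run by contract partners as an IMAP fluorescence polarization assay. […] Enzyme amount was set to give 50% substrate turnover. Compounds were added in DMSO, IMAP binding solution added after the kinase step, then FP read.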

[2] = Cytotoxicity against human MT4 cells assessed as cell viability at 1250 nM after 7 days by MTT assay relative to control; type: cell-based; details: read-out: Activity
Method in brief: (§2)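 MT4 cells (2−3 × 10⁴/well) in RPMI1640 with 10% FCS, penicillin and streptomycin, exposed to compound at 2500 or 1250 nM for 7 days at 37 °C, 5% CO2. MTT added for 4 h, supernatant removed, formazan dissolved in DMSO, absorbance read at 540 nm. Viability expressed relative to untreated cells (100%).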

CDK9/cyclin T1 [3] = target: T2, CDK9/cyclin T1 (Homo sapiens, UniProt P50750); experiment: Inhibition of CDK9/CycT1 (unknown origin) using TAMRA-Rbtide and ATP as substrate after 1 hr; type: protein-complex assay
T2 sequence (O60563 whole entry): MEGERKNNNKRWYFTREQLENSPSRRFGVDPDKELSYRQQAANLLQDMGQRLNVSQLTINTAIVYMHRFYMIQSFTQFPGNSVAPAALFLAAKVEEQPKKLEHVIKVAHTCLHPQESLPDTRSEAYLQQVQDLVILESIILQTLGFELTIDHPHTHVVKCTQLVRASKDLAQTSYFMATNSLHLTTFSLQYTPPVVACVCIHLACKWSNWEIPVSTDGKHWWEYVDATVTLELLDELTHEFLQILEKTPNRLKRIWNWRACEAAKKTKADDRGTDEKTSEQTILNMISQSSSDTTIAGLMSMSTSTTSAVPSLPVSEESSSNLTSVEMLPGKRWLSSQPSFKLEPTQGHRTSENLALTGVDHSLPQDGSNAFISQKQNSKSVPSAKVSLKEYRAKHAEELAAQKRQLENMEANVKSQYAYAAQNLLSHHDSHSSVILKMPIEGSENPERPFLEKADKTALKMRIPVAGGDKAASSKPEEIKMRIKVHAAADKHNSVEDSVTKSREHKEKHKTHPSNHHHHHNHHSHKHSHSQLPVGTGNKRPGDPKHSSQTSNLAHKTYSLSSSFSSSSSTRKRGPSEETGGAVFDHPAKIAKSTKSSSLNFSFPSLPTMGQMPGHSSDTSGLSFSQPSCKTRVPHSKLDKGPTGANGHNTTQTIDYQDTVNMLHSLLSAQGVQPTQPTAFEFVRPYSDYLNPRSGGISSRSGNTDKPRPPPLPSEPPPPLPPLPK
T2 sequence (P50750 whole entry): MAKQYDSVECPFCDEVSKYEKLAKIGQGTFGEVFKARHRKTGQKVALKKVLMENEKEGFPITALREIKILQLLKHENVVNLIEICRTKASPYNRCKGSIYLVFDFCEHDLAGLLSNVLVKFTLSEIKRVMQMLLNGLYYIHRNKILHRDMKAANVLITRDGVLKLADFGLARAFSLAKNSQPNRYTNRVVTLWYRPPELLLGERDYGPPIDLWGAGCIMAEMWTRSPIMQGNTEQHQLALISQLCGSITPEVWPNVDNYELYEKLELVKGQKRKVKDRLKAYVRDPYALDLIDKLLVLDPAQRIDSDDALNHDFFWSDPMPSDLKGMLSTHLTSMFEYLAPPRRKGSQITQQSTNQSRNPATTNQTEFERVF

[4] = target: T3, CDK9/cyclin T1 (Homo sapiens) (UniProt O60563+P50750); experiment: Competitive inhibition of CDK9/CycT1 (unknown origin) using ATP as substrate; type: protein-complex assay
Method in brief: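 Kinase inhibition measured with inhibitor held constant at 260 nM across five ATP concentrations, printed as 1.33, 4, 12 (K_mATP), 36 and 108 […]. Ki taken from measured IC50 via the Cheng−Prusoff equation, with the IC50/Ki ratio compared across ATP levels.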

[5] = Cytotoxicity against human MT4 cells assessed as cell viability at 2500 nM after 7 days by MTT assay relative to control; type: cell-based; details: read-out: Activity; method in brief: as §2
[6] = target: T4, Cyclin-dependent kinase 4/cyclin D1 (Homo sapiens) (UniProt P11802+P24385); experiment: Inhibition of CDK4/CycD1 (unknown origin) using FAM labeled peptide as substrate at 10 uM by IMAP FAM FP assay; type: protein-complex assay; method in brief: as §1
[7] = system: Human immunodeficiency virus 1; experiment: Antiviral activity against HIV1 HTLV-3B infected in human MT4 cells assessed as inhibition of virus proliferation by measuring host cell viability at 1250 nM relative to control; type: functional
Method in brief: (§3)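 HIV-1 HTLV-IIIB (3400 TCID50/mL per well; titre set by virus yield assay) infected MT4 cells, 2−3 × 10⁴/well in RPMI1640 with 10% FCS, penicillin and streptomycin, cultured as for the 7-day viability assay (37 °C, 5% CO2). Test compounds were at 1250 nM and AZT control at 25 nM. Read-out was MTT (4 h, DMSO, A540), given relative to infected untreated cells (100%).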

[8] = target: T4, Cyclin-dependent kinase 4/cyclin D1 (Homo sapiens); experiment: Inhibition of CDK4/CycD1 (unknown origin) using FAM labeled peptide as substrate at 1 uM by IMAP FAM FP assay; type: protein-complex assay; method in brief: as §1
[9] = target: T3, CDK9/cyclin T1 (Homo sapiens); experiment: Inhibition of CDK9/CycT1 (unknown origin) using TAMRA-Rbtide and ATP as substrate at 1 uM after 1 hr; type: protein-complex assay
[10] = target: T1, Cyclin-dependent kinase 2/cyclin E1 (Homo sapiens); experiment: Inhibition of CDK2/CycE (unknown origin) using FAM labeled peptide as substrate at 1 uM by IMAP FAM FP assay; type: protein-complex assay; method in brief: as §1
CDK9/cyclin T1 [11] = target: T2, CDK9/cyclin T1; experiment: Inhibition of CDK9/CycT1 (unknown origin); type: protein-complex assay
CDK9/cyclin T1 [12] = target: T2, CDK9/cyclin T1; experiment: Inhibition of CDK9/CycT1 (unknown origin) expressed in HEK293 cells using GST-CTDII as substrate
[13] = target: Interleukin-1 receptor-associated kinase 3 (Homo sapiens) (UniProt Q9Y616); experiment: Binding to IRAK3 (unknown origin) at 1 uM
[14] = target: Serine/threonine-protein kinase pim-1 (Homo sapiens) (UniProt P11309); experiment: Inhibition of PIM1 (unknown origin) at 1 uM
[15] = target: Tyrosine-protein kinase receptor UFO (Homo sapiens) (UniProt P30530); experiment: Inhibition of AXL (unknown origin) at 1 uM
[16] = target: Protein kinase C alpha type (Homo sapiens) (UniProt P17252); experiment: Inhibition of PKCalpha (unknown origin) at 1 uM
[17] = target: Tyrosine-protein kinase SYK (Homo sapiens) (UniProt P43405); experiment: Inhibition of SYK (unknown origin) at 1 uM
[18] = target: Receptor tyrosine-protein kinase erbB-2 (Homo sapiens) (UniProt P04626); experiment: Inhibition of ERBB2 (unknown origin) at 1 uM
[19] = target: Platelet-derived growth factor receptor beta (Homo sapiens) (UniProt P09619); experiment: Inhibition of PDGFRb (unknown origin) at 1 uM
Platelet-derived growth factor receptor beta (Homo sapiens), sequence (P09619 whole entry): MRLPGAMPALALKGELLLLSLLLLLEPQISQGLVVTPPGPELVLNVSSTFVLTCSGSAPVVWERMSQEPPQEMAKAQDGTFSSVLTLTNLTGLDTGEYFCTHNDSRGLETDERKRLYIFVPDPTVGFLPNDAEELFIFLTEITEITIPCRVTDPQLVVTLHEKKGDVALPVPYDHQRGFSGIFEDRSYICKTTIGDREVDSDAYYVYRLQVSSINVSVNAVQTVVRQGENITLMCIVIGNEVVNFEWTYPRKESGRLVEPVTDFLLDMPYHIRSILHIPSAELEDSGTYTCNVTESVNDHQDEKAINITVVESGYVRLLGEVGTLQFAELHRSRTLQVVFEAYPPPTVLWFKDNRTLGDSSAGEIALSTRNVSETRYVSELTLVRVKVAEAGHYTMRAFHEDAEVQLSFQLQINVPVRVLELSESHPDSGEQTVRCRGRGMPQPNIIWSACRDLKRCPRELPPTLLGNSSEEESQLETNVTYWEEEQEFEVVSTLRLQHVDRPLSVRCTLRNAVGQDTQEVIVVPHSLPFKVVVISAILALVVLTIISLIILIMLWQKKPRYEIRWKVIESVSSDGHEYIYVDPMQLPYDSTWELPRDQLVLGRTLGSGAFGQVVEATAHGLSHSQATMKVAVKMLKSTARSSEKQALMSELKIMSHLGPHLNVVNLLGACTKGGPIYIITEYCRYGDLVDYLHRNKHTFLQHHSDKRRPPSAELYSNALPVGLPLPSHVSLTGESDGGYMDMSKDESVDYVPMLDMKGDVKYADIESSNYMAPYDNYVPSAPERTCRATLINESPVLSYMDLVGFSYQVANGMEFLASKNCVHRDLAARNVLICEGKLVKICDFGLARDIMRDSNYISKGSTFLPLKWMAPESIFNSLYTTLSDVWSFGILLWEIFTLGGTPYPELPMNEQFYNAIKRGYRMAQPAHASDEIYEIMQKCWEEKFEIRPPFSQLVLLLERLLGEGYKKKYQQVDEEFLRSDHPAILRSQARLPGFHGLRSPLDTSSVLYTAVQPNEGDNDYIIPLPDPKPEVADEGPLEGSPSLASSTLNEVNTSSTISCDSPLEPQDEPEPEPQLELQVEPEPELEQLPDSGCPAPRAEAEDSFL

[20] = target: RAC-alpha serine/threonine-protein kinase (Homo sapiens) (UniProt P31749); experiment: Inhibition of AKT1 (unknown origin) at 1 uM
RAC-alpha serine/threonine-protein kinase (Homo sapiens), sequence (P31749 whole entry): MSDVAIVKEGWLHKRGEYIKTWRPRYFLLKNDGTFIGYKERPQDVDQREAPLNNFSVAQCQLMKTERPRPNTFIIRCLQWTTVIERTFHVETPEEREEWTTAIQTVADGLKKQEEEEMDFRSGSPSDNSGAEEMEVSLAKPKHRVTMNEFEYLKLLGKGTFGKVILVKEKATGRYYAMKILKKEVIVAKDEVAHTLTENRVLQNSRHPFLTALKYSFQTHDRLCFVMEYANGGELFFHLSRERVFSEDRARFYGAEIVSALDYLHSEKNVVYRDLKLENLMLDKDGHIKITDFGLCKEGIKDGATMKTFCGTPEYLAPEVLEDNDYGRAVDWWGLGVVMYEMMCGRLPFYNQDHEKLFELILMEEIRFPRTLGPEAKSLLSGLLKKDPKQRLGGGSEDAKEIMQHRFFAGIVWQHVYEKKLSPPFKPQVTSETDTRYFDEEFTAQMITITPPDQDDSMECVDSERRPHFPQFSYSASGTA

[21] = target: Receptor-type tyrosine-protein kinase FLT3 (Homo sapiens) (UniProt P36888); experiment: Inhibition of FLT3 (unknown origin) at 1 uM
[22] = target: High affinity nerve growth factor receptor (Homo sapiens) (UniProt P04629); experiment: Inhibition of TrkA (unknown origin) at 1 uM
High affinity nerve growth factor receptor (Homo sapiens), sequence (P04629 33-796 limits assumed): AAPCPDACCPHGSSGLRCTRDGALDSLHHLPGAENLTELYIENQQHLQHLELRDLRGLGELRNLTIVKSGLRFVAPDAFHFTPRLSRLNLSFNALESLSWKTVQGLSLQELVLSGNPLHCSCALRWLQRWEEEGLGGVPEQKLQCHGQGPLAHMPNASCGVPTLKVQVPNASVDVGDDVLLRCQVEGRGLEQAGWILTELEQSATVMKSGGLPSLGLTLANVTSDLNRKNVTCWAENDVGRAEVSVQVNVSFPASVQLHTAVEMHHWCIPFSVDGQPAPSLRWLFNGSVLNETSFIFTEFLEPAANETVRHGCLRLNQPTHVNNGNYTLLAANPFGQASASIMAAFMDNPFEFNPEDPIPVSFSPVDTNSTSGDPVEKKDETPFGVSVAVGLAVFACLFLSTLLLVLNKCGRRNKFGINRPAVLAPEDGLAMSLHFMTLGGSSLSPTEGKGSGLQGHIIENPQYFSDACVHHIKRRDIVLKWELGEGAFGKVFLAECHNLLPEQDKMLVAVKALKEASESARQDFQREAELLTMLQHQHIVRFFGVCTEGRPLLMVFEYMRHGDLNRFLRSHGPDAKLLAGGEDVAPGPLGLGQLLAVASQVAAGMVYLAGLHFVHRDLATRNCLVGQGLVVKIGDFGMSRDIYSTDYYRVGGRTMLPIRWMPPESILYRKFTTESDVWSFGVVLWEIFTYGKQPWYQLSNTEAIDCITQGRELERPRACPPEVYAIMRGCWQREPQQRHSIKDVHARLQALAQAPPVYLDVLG

[23] = target: Serine/threonine-protein kinase PAK 4 (Homo sapiens) (UniProt O96013); experiment: Inhibition of PAK4 (unknown origin) at 1 uM
[24] = target: Serine/threonine-protein kinase Chk1 (Homo sapiens) (UniProt O14757); experiment: Inhibition of CHK1 (unknown origin) at 1 uM
[25] = target: Hepatocyte growth factor receptor (Homo sapiens) (UniProt P08581); experiment: Inhibition of cMET (unknown origin) at 1 uM
[26] = target: Epithelial discoidin domain-containing receptor 1 (Homo sapiens) (UniProt Q08345); experiment: Inhibition of DDR1 (unknown origin) at 1 uM
[27] = target: Proto-oncogene tyrosine-protein kinase receptor Ret (Homo sapiens) (UniProt P07949); experiment: Inhibition of RET (unknown origin) at 1 uM
Proto-oncogene tyrosine-protein kinase receptor Ret (Homo sapiens), sequence (P07949 whole entry): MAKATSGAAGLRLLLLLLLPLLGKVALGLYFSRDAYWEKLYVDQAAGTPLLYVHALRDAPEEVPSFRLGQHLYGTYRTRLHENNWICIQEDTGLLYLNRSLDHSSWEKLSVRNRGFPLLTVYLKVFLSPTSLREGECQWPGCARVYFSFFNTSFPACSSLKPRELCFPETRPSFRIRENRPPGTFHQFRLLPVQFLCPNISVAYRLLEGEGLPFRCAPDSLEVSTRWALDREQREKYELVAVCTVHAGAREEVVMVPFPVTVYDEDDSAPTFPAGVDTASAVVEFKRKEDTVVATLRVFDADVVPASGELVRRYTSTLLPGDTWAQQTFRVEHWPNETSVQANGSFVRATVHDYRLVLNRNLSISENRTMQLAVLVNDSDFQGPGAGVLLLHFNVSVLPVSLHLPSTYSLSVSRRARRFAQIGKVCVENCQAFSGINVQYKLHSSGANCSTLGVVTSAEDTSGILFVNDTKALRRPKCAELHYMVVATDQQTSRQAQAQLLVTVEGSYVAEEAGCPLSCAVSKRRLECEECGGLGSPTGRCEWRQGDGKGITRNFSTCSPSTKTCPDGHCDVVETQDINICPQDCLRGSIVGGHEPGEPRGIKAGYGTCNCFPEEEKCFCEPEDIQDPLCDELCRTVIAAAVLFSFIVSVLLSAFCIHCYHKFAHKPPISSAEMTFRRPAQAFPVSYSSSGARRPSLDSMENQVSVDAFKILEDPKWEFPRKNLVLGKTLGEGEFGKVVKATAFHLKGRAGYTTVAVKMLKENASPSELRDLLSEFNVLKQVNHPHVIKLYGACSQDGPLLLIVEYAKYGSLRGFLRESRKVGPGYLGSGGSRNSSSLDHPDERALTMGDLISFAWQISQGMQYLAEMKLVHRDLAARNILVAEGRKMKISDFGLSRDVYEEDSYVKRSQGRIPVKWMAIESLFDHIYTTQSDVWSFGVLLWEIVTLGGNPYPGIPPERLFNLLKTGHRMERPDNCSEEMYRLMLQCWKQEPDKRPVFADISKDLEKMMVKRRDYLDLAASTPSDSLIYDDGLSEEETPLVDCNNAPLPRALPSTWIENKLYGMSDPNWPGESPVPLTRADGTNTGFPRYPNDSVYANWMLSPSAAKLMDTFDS

[28] = target: Insulin receptor (Homo sapiens) (UniProt P06213); experiment: Inhibition of INSR (unknown origin) at 1 uM
[29] = target: Serine/threonine-protein kinase PAK 1 (Homo sapiens) (UniProt Q13153); experiment: Inhibition of PAK1 (unknown origin) at 1 uM
[30] = target: Proto-oncogene tyrosine-protein kinase Src (Homo sapiens) (UniProt P12931); experiment: Inhibition of SRC (unknown origin) at 1 uM
[31] = target: Inhibitor of nuclear factor kappa-B kinase subunit beta (Homo sapiens) (UniProt O14920); experiment: Inhibition of IKKbeta (unknown origin) at 1 uM
[32] = target: Rho-associated protein kinase 2 (Homo sapiens) (UniProt O75116); experiment: Inhibition of ROCK2 (unknown origin) at 1 uM
[33] = target: Angiopoietin-1 receptor (Homo sapiens) (UniProt Q02763); experiment: Inhibition of TIE2 (unknown origin) at 1 uM
[34] = target: Serine/threonine-protein kinase B-raf (Homo sapiens) (UniProt P15056); experiment: Inhibition of bRAF (unknown origin) at 1 uM
[35] = target: Mast/stem cell growth factor receptor Kit (Homo sapiens) (UniProt P10721); experiment: Inhibition of cKIT (unknown origin) at 1 uM
[36] = target: Tyrosine-protein kinase JAK3 (Homo sapiens) (UniProt P52333); experiment: Inhibition of JAK3 (unknown origin) at 1 uM
[37] = target: Interleukin-1 receptor-associated kinase 4 (Homo sapiens) (UniProt Q9NWZ3); experiment: Inhibition of IRAK4 (unknown origin) at 1 uM
Interleukin-1 receptor-associated kinase 4 (Homo sapiens), sequence (Q9NWZ3 whole entry): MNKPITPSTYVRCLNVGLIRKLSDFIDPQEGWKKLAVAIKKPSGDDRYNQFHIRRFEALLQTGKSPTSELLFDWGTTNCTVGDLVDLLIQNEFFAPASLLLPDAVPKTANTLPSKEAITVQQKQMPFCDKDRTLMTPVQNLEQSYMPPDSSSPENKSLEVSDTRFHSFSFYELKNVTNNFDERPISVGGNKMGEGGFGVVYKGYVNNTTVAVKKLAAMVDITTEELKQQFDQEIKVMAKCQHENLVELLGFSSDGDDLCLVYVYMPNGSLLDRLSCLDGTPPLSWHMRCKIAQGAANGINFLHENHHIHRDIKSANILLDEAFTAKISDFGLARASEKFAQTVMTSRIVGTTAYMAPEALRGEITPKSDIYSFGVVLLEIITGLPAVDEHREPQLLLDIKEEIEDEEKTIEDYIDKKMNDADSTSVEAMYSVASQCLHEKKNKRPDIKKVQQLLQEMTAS

[38] = target: Tyrosine-protein kinase ABL1 (Homo sapiens) (UniProt P00519); experiment: Inhibition of ABL (unknown origin) at 1 uM
[39] = target: Tyrosine-protein kinase CSK (Homo sapiens) (UniProt P41240); experiment: Inhibition of CSK (unknown origin) at 1 uM
[40] = target: Serine/threonine-protein kinase mTOR (Homo sapiens) (UniProt P42345); experiment: Inhibition of mTOR (unknown origin) at 1 uM
[41] = target: Vascular endothelial growth factor receptor 2 (Homo sapiens) (UniProt P35968); experiment: Inhibition of VEGFR2 (unknown origin) at 1 uM
[42] = target: Fibroblast growth factor receptor 3 (Homo sapiens) (UniProt P22607); experiment: Inhibition of FGFR3 (unknown origin) at 1 uM
[43] = system: Human immunodeficiency virus 1; experiment: Antiviral activity against HIV1 HTLV-3B infected in human MT4 cells assessed as inhibition of virus proliferation by measuring host cell viability at 25 nM relative to control; type: functional; method in brief: as §3

COc1ccccc1-c1cc(Nc2cccc(P(=O)(O)O)c2)ncn1
inhibition [1]: 56% | viability at 168 h, 1.25 µM [2]: 90% | IC50 (CDK9/cyclin T1 [3]): 429 nM | competitive inhibition (qualitative) [4]: Active | viability at 168 h, 2.5 µM [5]: 90% | inhibition [6]: 40% | Host cell viability relative to infected untreated cells [7]: 130%

CCOP(=O)(CC)Cc1cccc(Nc2cc(-c3cccc(N)c3)ncn2)c1 (stereo unspecified)
IC50 (CDK9/cyclin T1 [3]): 327 nM | inhibition [8]: 22% | inhibition [9]: 96% | inhibition [10]: 18%

COc1ccccc1-c1cc(Nc2cccc(NS(N)(=O)=O)c2)ncn1
IC50 (CDK9/cyclin T1 [11]): 170 nM

Cc1ccc(Nc2cc(-c3cccc(N)c3)ncn2)cc1NS(C)(=O)=O
IC50 (CDK9/cyclin T1 [11]): 129 nM

COc1ccccc1-c1cc(Nc2ccc(C)c(NS(C)(=O)=O)c2)ncn1
IC50 (CDK9/cyclin T1 [12]): 30 nM

CCCP(=O)(O)Cc1cccc(Nc2cc(-c3ccccc3OC)ncn2)c1
IC50 (CDK9/cyclin T1 [3]): 261 nM | competitive inhibition (qualitative) [4]: Active

COc1ccccc1-c1cc(Nc2cccc(S(N)(=O)=O)c2)ncn1
IC50 (CDK9/cyclin T1 [12]): 52 nM

CCCP(=O)(O)Cc1cccc(Nc2cc(-c3ccccc3OCc3ccccc3)ncn2)c1
viability at 168 h, 1.25 µM [2]: 158% | residual activity [13]: 18% | IC50 (CDK9/cyclin T1 [3]): 142 nM | viability at 168 h, 2.5 µM [5]: 141% | Host cell viability relative to infected untreated cells [7]: 141%

CCOP(=O)(CC)Cc1cccc(Nc2cc(-c3ccccc3OC)ncn2)c1 (stereo unspecified)
inhibition [14]: 8% | inhibition [15]: 21% | viability at 168 h, 1.25 µM [2]: 94% | IC50 (CDK9/cyclin T1 [3]): 197 nM | competitive inhibition (qualitative) [4]: Active | inhibition [16]: 8% | inhibition [8]: 24% | inhibition [17]: 8% | inhibition [18]: 11% | inhibition [19]: 18% | inhibition [20]: 11% | inhibition [21]: 12% | inhibition [22]: 8% | inhibition [23]: 25% | viability at 168 h, 2.5 µM [5]: 94% | inhibition [24]: 12% | inhibition [25]: 22% | inhibition [26]: 13% | inhibition [9]: 98% | inhibition [27]: 34% | inhibition [28]: 12% | inhibition [29]: 20% | inhibition [30]: 18% | inhibition [31]: 15% | inhibition [32]: 14% | inhibition [10]: 36% | inhibition [33]: 10% | inhibition [34]: 0% | inhibition [35]: 28% | inhibition [36]: 9% | inhibition [37]: 16% | inhibition [38]: 20% | inhibition [39]: 24% | inhibition [40]: 3% | inhibition [41]: 11% | Host cell viability relative to infected untreated cells [7]: 105% | inhibition [42]: 8%

Cc1cn([C@H]2C[C@H](N=[N+]=[N-])[C@@H](CO)O2)c(=O)[nH]c1=O [ZIDOVUDINE]
Activity [43]: 132%

CCCOc1ccccc1-c1cc(Nc2cccc(CP(=O)(CCC)OCC)c2)ncn1 (stereo unspecified)
IC50 (CDK9/cyclin T1 [3]): 248 nM | competitive inhibition (qualitative) [4]: Active

CCCP(=O)(Cc1cccc(Nc2cc(-c3ccccc3OC)ncn2)c1)OCC (stereo unspecified)
inhibition [14]: -2% | inhibition [15]: 7% | viability at 168 h, 1.25 µM [2]: 66% | IC50 (CDK9/cyclin T1 [3]): 296 nM | competitive inhibition (qualitative) [4]: Active | inhibition [16]: 9% | inhibition [8]: 14% | inhibition [17]: -1% | inhibition [18]: 5% | inhibition [19]: 2% | inhibition [20]: -1% | inhibition [21]: 6% | inhibition [22]: -1% | inhibition [23]: 19% | viability at 168 h, 2.5 µM [5]: 81% | inhibition [24]: 14% | inhibition [25]: 6% | inhibition [26]: 7% | inhibition [9]: 95% | inhibition [27]: 16% | inhibition [28]: 2% | inhibition [29]: 10% | inhibition [30]: 4% | inhibition [31]: 7% | inhibition [32]: 7% | inhibition [10]: 23% | inhibition [33]: 5% | inhibition [34]: 5% | inhibition [35]: 16% | inhibition [36]: 0% | inhibition [37]: 9% | inhibition [38]: 9% | inhibition [39]: 14% | inhibition [40]: 9% | inhibition [41]: 6% | Host cell viability relative to infected untreated cells [7]: 131% | inhibition [42]: 1%

CCCP(=O)(Cc1cccc(Nc2cc(-c3ccccc3OCC)ncn2)c1)OCC (stereo unspecified)
IC50 (CDK9/cyclin T1 [3]): 254 nM | competitive inhibition (qualitative) [4]: Active

Source: ChEMBL document CHEMBL3259517, “Synthesis and evaluation of phosphorus containing, specific CDK9/CycT1 inhibitors” (J Med Chem, 2014)
